From ChEMBL document CHEMBL5154825, “Discovery of V-0219: A Small-Molecule Positive Allosteric Modulator of the Glucagon-Like Peptide-1 Receptor toward Oral Treatment for "Diabesity"” (J Med Chem, 2022)
The source made the active and inactive calls. The rule behind the calls is not given here.

Key:
[1] = Toxicity in Wistar rat assessed anxiety like behavior at 0.5 to 1 mg/kg, ip measured after 30 mins by elevated plus-maze analysis; format: organism-based; conditions: in vivo, 0.5 h, dose 0.5-1 mg/kg
Method in brief: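 Male Wistar rats, naive to the maze, were handled for 7 days. Compound at 0.5 or 1 mg/kg ip in saline/DMSO (0.2%). 30 min after dosing, each rat was placed in the maze centre facing an open arm, and open-arm entries and % time in open arms were scored over 5 min. No retesting; 8 animals.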

[2] = Effective permeability of compound in PBS buffer at pH 7.4 at 50 to 100 uM after 5 hrs by PAMPA; format: ADME; conditions: pH 7.4, 5 h, dose 50-100 µM
[3] = Toxicity in Wistar rat assessed hypolocomotion at 0.5 to 1 mg/kg, ip measured after 30 mins by elevated plus-maze analysis; conditions: in vivo, 0.5 h
[4] = molecular target: T1, Glucagon-like peptide 1 receptor (Rattus norvegicus, UniProt P32301); assay: Positive allosteric modulator activity at GLP-1R in rat INS1 beta-cells assessed potentiation of GLP-1(7-36)NH2 induced insulin secretion incubated for 30 mins in presence of high glucose condition by ELISA; format: cell-based
T1 sequence (P32301 whole entry): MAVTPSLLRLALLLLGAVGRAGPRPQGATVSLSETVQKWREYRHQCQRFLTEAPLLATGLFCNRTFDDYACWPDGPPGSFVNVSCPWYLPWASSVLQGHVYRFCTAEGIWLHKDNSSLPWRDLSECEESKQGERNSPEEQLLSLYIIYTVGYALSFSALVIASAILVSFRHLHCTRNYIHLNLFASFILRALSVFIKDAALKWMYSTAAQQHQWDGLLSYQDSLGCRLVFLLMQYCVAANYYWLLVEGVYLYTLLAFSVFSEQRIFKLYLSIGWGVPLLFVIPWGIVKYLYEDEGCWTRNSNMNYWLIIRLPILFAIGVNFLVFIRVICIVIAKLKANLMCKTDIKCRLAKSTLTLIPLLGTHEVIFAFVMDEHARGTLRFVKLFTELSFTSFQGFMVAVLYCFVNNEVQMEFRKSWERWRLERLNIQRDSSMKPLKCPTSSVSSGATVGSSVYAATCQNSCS

[5] = molecular target: T2, Glucagon-like peptide 1 receptor (Rattus norvegicus) (UniProt P32301); assay: Positive allosteric modulator activity at GLP-1R in rat INS1 beta-cells assessed potentiation of GLP-1(7-36)NH2 induced insulin secretion at 1 uM incubated for 30 mins in presence of 15 mM of glucose by ELISA; format: cell-based; conditions: filed as positive allosteric modulator
T2 sequence (whole entry): T1 sequence (P32301 whole entry)
Method in brief: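 Rat INS-1 cells held in glucose-free medium for 1.5 h (100,000 cells/well). […] Medium was centrifuged at 4 °C and secreted insulin measured by ELISA.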

Peff [2]	EC50 [4] [pM]	Activity [5]	SMILES	Activity [1]	Activity [3]
Active	8		FC(F)(F)c1ccc(-c2noc(CN3CCCC(CN4CCOCC4)C3)n2)cc1 (stereo unspecified)	Non-Toxic	Non-Toxic
		Active	NC(=O)C1CCN(Cc2nc(-c3ccc(C(F)(F)F)cc3)no2)CC1		
		Active	FC(F)(F)c1ccc(-c2noc(CN3CCCCC3CCc3ccccn3)n2)cc1 (stereo unspecified)		
